Assay results as given in ChEMBL document CHEMBL1133628, “Nonnucleoside human cytomegalovirus inhibitors: synthesis and antiviral evaluation of (chlorophenylmethyl)benzothiadiazine dioxide derivatives” (J Med Chem, 2000).

Tests used:
[1] = test system: Human betaherpesvirus 5; assay: In vitro inhibition of HCMV (AD-169) plaque formation.; format: functional, organism-based
Procedure, shortened: (§1)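 Confluent HEL fibroblasts infected with HCMV at 100 PFU of cell-free virus; after a 2-h adsorption, residual virus removed and cells incubated in MEM with 2% FCS containing serial 5-fold compound dilutions, in duplicate. Fixed with ethanol after 7 days at 37 °C, 5% CO2, then Giemsa-stained; cytopathic effect scored microscopically. IC50 read graphically from % cytopathicity; mean of two experiments.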

[2] = test system: Human immunodeficiency virus 2; assay: In vitro inhibition of HIV-2(ROD) cytopathicity in CEM cells.; format: functional, organism-based; conditions: Human immunodeficiency virus 2, CCRF-CEM
Procedure, shortened: (§2)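 CEM cells at 4×10^5 cells/mL infected with HIV-1 IIIB or HIV-2 ROD (stocks from MT-4 supernatants) at ~100 CCID50/mL, then immediately mixed with compound dilutions. Giant cell formation scored microscopically after 4 days; EC50 is the concentration inhibiting it by 50%. Triplicate assays.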

[3] = test system: CCRF-CEM; assay: In vitro inhibition of CEM cell proliferation.; format: functional; conditions: Homo sapiens
Procedure, shortened: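 CEM cell proliferation measured alongside the HIV assays; CC50 is the concentration reducing CEM cell proliferation by 50%.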

[4] = test system: Human betaherpesvirus 5; assay: In vitro inhibition of HCMV (Davis) plaque formation.; format: functional, organism-based; procedure, shortened: as §1
[5] = test system: Human alphaherpesvirus 3; assay: In vitro inhibition of Thymidine Kinase-Varicella-Zoster Virus(OKA) plaque formation.; format: functional, organism-based; conditions: Human alphaherpesvirus 3, oka
Procedure, shortened: (§3)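 Confluent HEL fibroblasts infected with VZV at 20 PFU; after a 2-h adsorption, residual virus removed and cells incubated in MEM with 2% FCS containing serial 5-fold compound dilutions, in duplicate. Fixed with ethanol after 5 days at 37 °C, 5% CO2, then Giemsa-stained; plaques counted microscopically. IC50 read graphically from plaque number (% of control); mean of two independent experiments.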

[6] = test system: HEL; assay: Inhibition of cell growth in HEL cells.; format: functional; conditions: Homo sapiens
Procedure, shortened: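 HEL fibroblasts seeded at 5×10^3 cells/well and left to proliferate 24 h, then given compound dilutions in duplicate. Incubated 3 days at 37 °C, 5% CO2; cells counted with a Coulter counter. CC50 is the concentration reducing cell growth by 50%.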

[7] = test system: Human alphaherpesvirus 3; assay: In vitro inhibition of Thymidine Kinase deficient Varicella Zoster Virus (07/1) plaque formation.; format: functional, organism-based; procedure, shortened: as §3
[8] = test system: Human immunodeficiency virus 1; assay: In vitro inhibition of HIV-1(IIIB) cytopathicity in CEM cells.; format: functional, organism-based; conditions: Human immunodeficiency virus 1, CCRF-CEM; procedure, shortened: as §2
[9] = test system: Human alphaherpesvirus 3; assay: In vitro inhibition of Thymidine Kinase-Varicella Zoster Virus(YS) plaque formation.; format: functional, organism-based; procedure, shortened: as §3
[10] = test system: Human alphaherpesvirus 3; assay: In vitro inhibition of Thymidine Kinase deficient Varicella Zoster Virus (YS/R) plaque formation.; format: functional, organism-based; procedure, shortened: as §3
[11] = test system: HEL; assay: In vitro alteration in cell morphology in HEL cells.; format: functional; conditions: Homo sapiens
Procedure, shortened: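 Normal HEL cells exposed to compounds and examined microscopically; minimum cytotoxic concentration is the lowest giving a detectable change in cell morphology. Duplicate assays.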

[12] = test system: Human betaherpesvirus 5; assay: concentration required to reduce virus HCMV (A)plaque formation by 50%; format: functional, organism-based
Procedure, shortened: (§4)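 Wild-type HCMV clinical isolates from patients (congenital infection, mononucleosis, AIDS, bone marrow transplant) tested in confluent HEL fibroblasts. IC50 taken as the concentration reducing virus plaque formation by 50%; assays in duplicate.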

[13] = test system: Human betaherpesvirus 5; assay: concentration required to reduce virus HCMV (F)plaque formation by 50%; format: functional, organism-based; procedure, shortened: as §4
[14] = test system: Human betaherpesvirus 5; assay: concentration required to reduce virus HCMV (D)plaque formation by 50%; format: functional, organism-based; procedure, shortened: as §4
[15] = test system: Human betaherpesvirus 5; assay: concentration required to reduce virus HCMV (E)plaque formation by 50%; format: functional, organism-based; procedure, shortened: as §4
[16] = test system: Human betaherpesvirus 5; assay: concentration required to reduce virus HCMV (G)plaque formation by 50%; format: functional, organism-based; procedure, shortened: as §4
[17] = test system: Human betaherpesvirus 5; assay: concentration required to reduce virus HCMV (B)plaque formation by 50%; format: functional, organism-based; procedure, shortened: as §4
[18] = test system: Human betaherpesvirus 5; assay: concentration required to reduce virus HCMV (C)plaque formation by 50%; format: functional, organism-based; procedure, shortened: as §4
[19] = concentration required to reduce virus Human Cytomegalovirus (Davis)plaque formation by 50%; format: functional
Procedure, shortened: (§5)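 Confluent HEL fibroblasts were infected with 100 PFU cell-free HCMV, and residual virus was removed after 2 h. Cells were kept in MEM with 2% FCS and compound dilutions spaced 5-fold, in duplicate, for 7 days at 37 °C in 5% CO2. They were ethanol-fixed and Giemsa-stained, and cytopathic effect was scored microscopically. IC50 was interpolated from plots as the mean of two experiments.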

[20] = concentration required to reduce virus HCMV (AD-169)plaque formation by 50%; format: functional, Homo sapiens; procedure, shortened: as §5
[21] = concentration required to reduce CEM cell proliferation by 50%; conditions: Homo sapiens

Row | SMILES | IC50 [1] [µM] | EC50 [2] [µM] | CC50 [3] [µM] | IC50 [4] [µM] | IC50 [5] [µM] | CC50 [6] [µM] | IC50 [7] [µM] | EC50 [8] [µM] | IC50 [9] [µM] | IC50 [10] [µM] | MCC [11] [µM] | other results
1 | O=C1c2ccccc2N(Cc2ccccc2Cl)S(=O)(=O)N1Cc1ccccc1Cl | > 50 | > 10 | 40.4 | 50 | > 50 | > 200 | > 50 | 15 | > 50 | 5 | > 20 | –
2 | Nc1nc2c(ncn2COC(CO)CO)c(=O)[nH]1 [GANCICLOVIR] | 3.7 | – | – | – | – | 394 | – | – | – | – | > 150 | IC50 [12]: 6.2 µM; IC50 [13]: 6.2 µM; IC50 [14]: 4.1 µM; IC50 [15]: 4.1 µM; IC50 [16]: 8.2 µM; IC50 [17]: 6.2 µM; IC50 [18]: 6.2 µM
3 | C#CCOCN1c2ccccc2C(=O)N(Cc2ccccc2)S1(=O)=O | – | > 8 | 23 | – | – | > 140 | – | > 8 | – | 36 | 140 | –
4 | O=C1c2ccccc2N(Cc2ccccc2Cl)S(=O)(=O)N1COCc1ccccc1 | 10 | > 10 | 22.2 | 10 | > 50 | > 50 | > 50 | > 10 | > 50 | 8 | 200 | –
5 | Nc1ccn(C[C@@H](CO)OCP(=O)(O)O)c(=O)n1 [CIDOFOVIR] | 0.58 | – | – | 1.3 | – | 317 | – | – | – | – | > 159 | –
6 | O=S1(=O)N=C(OCc2ccc(Cl)cc2)c2ccccc2N1Cc1ccc(Cl)cc1 | – | – | – | – | – | – | – | – | – | – | – | EC50 [19]: > 50 µM; EC50 [20]: > 50 µM; CC50 [21]: > 250 µM
7 | O=S1(=O)N=C(OCc2ccccc2)c2ccccc2N1Cc1ccc(Cl)c(Cl)c1 | > 50 | > 10 | 30.5 | > 50 | > 50 | > 200 | > 50 | > 10 | > 20 | > 50 | 200 | –
8 | O=C1c2ccccc2N(COCc2ccccc2)S(=O)(=O)N1Cc1ccccc1 | 20 | > 8 | 25 | – | – | > 122 | > 12 | > 8 | – | > 12 | 122 | –
9 | O=C1c2ccccc2N(Cc2ccccc2)S(=O)(=O)N1Cc1ccccc1Cl | > 50 | > 250 | > 250 | > 50 | > 50 | > 200 | > 50 | > 250 | > 20 | > 50 | 200 | –
10 | O=C1c2ccccc2N(COCc2ccccc2)S(=O)(=O)N1COCc1ccccc1 | 12 | 25 | 27.7 | 12 | 14 | 130 | > 50 | 25 | > 50 | 10 | 200 | –
11 | O=S1(=O)N=C(OCc2ccccc2)c2ccccc2N1Cc1ccccc1 | 7 | > 10 | 22.2 | 7 | > 50 | > 200 | > 50 | > 10 | > 50 | 20 | 200 | –
12 | O=C(OCOCN1c2ccccc2C(=O)N(Cc2ccccc2)S1(=O)=O)c1ccccc1 | 29 | > 40 | 100 | > 44 | > 44 | 37 | > 44 | > 40 | > 44 | 26 | 110 | –
13 | O=C1c2ccccc2N(Cc2cccc(Cl)c2)S(=O)(=O)N1Cc1ccccc1 | > 5 | > 10 | 21.3 | > 5 | > 50 | > 200 | 30 | 5.5 | > 50 | – | > 5 | –
14 | Nc1nc2c(ncn2COCCO)c(=O)[nH]1 [ACYCLOVIR] | – | – | – | – | 4.53 | > 400 | 41 | – | 4.09 | 63 | > 150 | –
15 | O=C1c2ccccc2N(Cc2ccc(Cl)cc2)S(=O)(=O)N1Cc1ccccc1 | 4 | 8 | 19.7 | 3 | 18 | > 200 | 11 | 6.5 | 22 | 2.4 | > 5 | –
16 | O=C1c2ccccc2N(Cc2ccc(Cl)c(Cl)c2)S(=O)(=O)N1Cc1ccccc1 | 3.3 | > 2 | 16.4 | 3.5 | > 50 | > 200 | 27 | > 2 | > 50 | 4.5 | 200 | –
17 | O=C1c2ccccc2N(Cc2ccc(Cl)cc2)S(=O)(=O)N1Cc1ccc(Cl)cc1 | 3.2 | 7.5 | 35.8 | 3.2 | 3.6 | > 200 | 11 | > 10 | 3.8 | 2.4 | > 50 | –
18 | O=C1c2ccccc2N(Cc2ccccc2)S(=O)(=O)N1Cc1ccccc1 | 10 | ≥ 50 | 108 | 10 | 7.4 | > 200 | 23 | 25 | 36 | 6 | > 50 | –
19 | O=C1c2ccccc2N(Cc2ccccc2)S(=O)(=O)N1COCc1ccccc1 | – | 20 | 100 | – | > 12 | > 98 | > 12 | 15 | > 12 | – | 49 | –
20 | O=C1c2ccccc2N(Cc2ccccc2)S(=O)(=O)N1Cc1ccc(Cl)cc1 | 3 | > 10 | 27.8 | 3.5 | 2.6 | 121 | 10 | 5 | 8.2 | 2.6 | 20 | –
21 | O=C1c2ccccc2N(Cc2ccccc2Cl)S(=O)(=O)N1Cc1ccccc1 | 15 | > 10 | 27.9 | 12 | > 20 | 88 | > 20 | > 10 | > 20 | > 20 | 200 | –
